Measurements: ChEMBL document CHEMBL5550111, “Design, synthesis and biological evaluation of aryloxy thiophosphoramidate triesters of anticancer nucleoside analogues” (Bioorg Med Chem, 2024)

What was measured:
MDA-MB-231 [1] = assay: Cytotoxicity against human MDA-MB-231 cells assessed as maximum inhibition of cell viability upto 198 uM incubated for 72 hrs by MTS assay relative to control; format: functional; settings: up to 198 µM
How it was run: (§1)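 Cells seeded at 0.5 to 100 × 10^3 per well the day before drug addition, then exposed to compound for 72 h. MTS added afterwards, with a further 4 h at 37 °C, and absorbance read. Tested in duplicate at 9 serial 3.16-fold dilutions, top concentration 198 μM. MI% is the maximum inhibition of viability across the tested range.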

CAKI-2 [2] = assay: Cytotoxicity against human CAKI-2 cells assessed as maximum inhibition of cell viability upto 198 uM incubated for 72 hrs by MTS assay relative to control; format: functional; settings: up to 198 µM; how it was run: as §1
HT-29 [3] = assay: Cytotoxicity against human HT-29 cells assessed as inhibition of cell viability incubated for 72 hrs by MTS assay; format: functional, cell-based; settings: HT-29, 72 h
How it was run: (§2)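 Cells seeded at 0.5 to 100 × 10^3 per well the day before treatment, then exposed for 72 h to 9 serial concentrations (3.16-fold dilutions, top 198 μM), in duplicate. MTS added for a final 4 h at 37 °C and absorbance read. IC50 is the concentration giving 50% loss of viability. MI% is the maximum inhibition over the tested range.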

A498 [4] = assay: Cytotoxicity against human A498 cells assessed as inhibition of cell viability incubated for 72 hrs by MTS assay; format: functional, cell-based; settings: A498, 72 h; how it was run: as §2
A498 [5] = assay: Cytotoxicity against human A498 cells assessed as maximum inhibition of cell viability upto 198 uM incubated for 72 hrs by MTS assay relative to control; format: functional; settings: up to 198 µM; how it was run: as §1
RL [6] = assay: Cytotoxicity against human RL cells assessed as inhibition of cell viability incubated for 72 hrs by MTS assay; format: functional, cell-based; how it was run: as §2
MOLT-4 [7] = assay: Cytotoxicity against human MOLT-4 cells assessed as inhibition of cell viability incubated for 72 hrs by MTS assay; format: functional, cell-based; settings: MOLT-4, 72 h; how it was run: as §2
[8] = Cytotoxicity against human T24/83 cells assessed as maximum inhibition of cell viability upto 198 uM incubated for 72 hrs by MTS assay relative to control; format: functional; settings: up to 198 µM; how it was run: as §1
5637 [9] = assay: Cytotoxicity against human 5637 cells assessed as maximum inhibition of cell viability upto 198 uM incubated for 72 hrs by MTS assay relative to control; format: functional; settings: up to 198 µM; how it was run: as §1
[10] = Cytotoxicity against human T24/83 cells assessed as inhibition of cell viability incubated for 72 hrs by MTS assay; format: functional, cell-based; settings: T24/83, 72 h; how it was run: as §2
K562 [11] = assay: Cytotoxicity against human K562 cells assessed as maximum inhibition of cell viability upto 198 uM incubated for 72 hrs by MTS assay relative to control; format: functional; settings: up to 198 µM; how it was run: as §1
CAKI-2 [12] = assay: Cytotoxicity against human CAKI-2 cells assessed as inhibition of cell viability incubated for 72 hrs by MTS assay; format: functional, cell-based; settings: CAKI-2, 72 h; how it was run: as §2
COLO 205 [13] = assay: Cytotoxicity against human COLO 205 cells assessed as inhibition of cell viability incubated for 72 hrs by MTS assay; format: functional, cell-based; settings: COLO 205, 72 h; how it was run: as §2
MIA PaCa-2 [14] = assay: Cytotoxicity against human MIA PaCa-2 cells assessed as maximum inhibition of cell viability upto 198 uM incubated for 72 hrs by MTS assay relative to control; format: functional; settings: up to 198 µM; how it was run: as §1
COLO 205 [15] = assay: Cytotoxicity against human COLO 205 cells assessed as maximum inhibition of cell viability upto 198 uM incubated for 72 hrs by MTS assay relative to control; format: functional; settings: up to 198 µM; how it was run: as §1
K562 [16] = assay: Cytotoxicity against human K562 cells assessed as inhibition of cell viability incubated for 72 hrs by MTS assay; format: functional, cell-based; settings: K562, 72 h; how it was run: as §2
RL [17] = assay: Cytotoxicity against human RL cells assessed as maximum inhibition of cell viability upto 198 uM incubated for 72 hrs by MTS assay relative to control; format: functional; settings: up to 198 µM; how it was run: as §1
MDA-MB-231 [18] = assay: Cytotoxicity against human MDA-MB-231 cells assessed as inhibition of cell viability incubated for 72 hrs by MTS assay; format: functional, cell-based; settings: MDA-MB-231, 72 h; how it was run: as §2
[19] = Cytotoxicity against human ACHN-luc2 cells assessed as inhibition of cell viability incubated for 72 hrs by MTS assay; format: functional, cell-based; settings: ACHN-luc2, 72 h; how it was run: as §2
HT-29 [20] = assay: Cytotoxicity against human HT-29 cells assessed as maximum inhibition of cell viability upto 198 uM incubated for 72 hrs by MTS assay relative to control; format: functional; settings: up to 198 µM; how it was run: as §1
MOLT-4 [21] = assay: Cytotoxicity against human MOLT-4 cells assessed as maximum inhibition of cell viability upto 198 uM incubated for 72 hrs by MTS assay relative to control; format: functional; settings: up to 198 µM; how it was run: as §1
PC-3 [22] = assay: Cytotoxicity against human PC-3 cells assessed as inhibition of cell viability incubated for 72 hrs by MTS assay; format: functional, cell-based; settings: PC-3, 72 h; how it was run: as §2
MCF7 [23] = assay: Cytotoxicity against human MCF7 cells assessed as maximum inhibition of cell viability upto 198 uM incubated for 72 hrs by MTS assay relative to control; format: functional; settings: up to 198 µM; how it was run: as §1
KG-1 [24] = assay: Cytotoxicity against human KG-1 cells assessed as inhibition of cell viability incubated for 72 hrs by MTS assay; format: functional, cell-based; settings: KG-1, 72 h; how it was run: as §2
HL-60 [25] = assay: Cytotoxicity against human HL-60 cells assessed as maximum inhibition of cell viability upto 198 uM incubated for 72 hrs by MTS assay relative to control; format: functional; settings: up to 198 µM; how it was run: as §1
HepG2 [26] = assay: Cytotoxicity against human HepG2 cells assessed as inhibition of cell viability incubated for 72 hrs by MTS assay; format: functional, cell-based; settings: HepG2, 72 h; how it was run: as §2
5637 [27] = assay: Cytotoxicity against human 5637 cells assessed as inhibition of cell viability incubated for 72 hrs by MTS assay; format: functional, cell-based; settings: Homo sapiens, 5637, 72 h; how it was run: as §2
HepG2 [28] = assay: Cytotoxicity against human HepG2 cells assessed as maximum inhibition of cell viability upto 198 uM incubated for 72 hrs by MTS assay relative to control; format: functional; settings: up to 198 µM; how it was run: as §1
PC-3 [29] = assay: Cytotoxicity against human PC-3 cells assessed as maximum inhibition of cell viability upto 198 uM incubated for 72 hrs by MTS assay relative to control; format: functional; settings: up to 198 µM; how it was run: as §1
[30] = Cytotoxicity against human ACHN-luc2 cells assessed as maximum inhibition of cell viability upto 198 uM incubated for 72 hrs by MTS assay relative to control; format: functional; settings: up to 198 µM; how it was run: as §1
KG-1 [31] = assay: Cytotoxicity against human KG-1 cells assessed as maximum inhibition of cell viability upto 198 uM incubated for 72 hrs by MTS assay relative to control; format: functional; settings: up to 198 µM; how it was run: as §1
MIA PaCa-2 [32] = assay: Cytotoxicity against human MIA PaCa-2 cells assessed as inhibition of cell viability incubated for 72 hrs by MTS assay; format: functional, cell-based; settings: MIA PaCa-2, 72 h; how it was run: as §2
HL-60 [33] = assay: Cytotoxicity against human HL-60 cells assessed as inhibition of cell viability incubated for 72 hrs by MTS assay; format: functional, cell-based; settings: HL-60, 72 h; how it was run: as §2
MCF7 [34] = assay: Cytotoxicity against human MCF7 cells assessed as inhibition of cell viability incubated for 72 hrs by MTS assay; format: functional, cell-based; settings: MCF7, 72 h

## Nc1ncnc2c1ncn2[C@@H]1O[C@H](CO)C[C@H]1O [CORDYCEPIN]
MDA-MB-231 [1]
  Imax: 59%
CAKI-2 [2]
  Imax: 25%
HT-29 [3]
  IC50: 26.3 µM
A498 [4]
  IC50: 85.4 µM
A498 [5]
  Imax: 18%
RL [6]
  IC50: 135 µM
MOLT-4 [7]
  IC50: 85.3 µM
[8]
  Imax: 96%
5637 [9]
  Imax: 44%
[10]
  IC50: 99.1 µM
K562 [11]
  Imax: 70%
CAKI-2 [12]
  IC50: 94.2 µM
COLO 205 [13]
  IC50: 108 µM
MIA PaCa-2 [14]
  Imax: 87%
COLO 205 [15]
  Imax: 24%
K562 [16]
  IC50: 94.4 µM
RL [17]
  Imax: 4%
MDA-MB-231 [18]
  IC50: 78.6 µM
[19]
  IC50: 77 µM
HT-29 [20]
  Imax: 90%
MOLT-4 [21]
  Imax: 77%
PC-3 [22]
  IC50: 85.3 µM
MCF7 [23]
  Imax: 93%
KG-1 [24]
  IC50: 89 µM
HL-60 [25]
  Imax: 57%
HepG2 [26]
  IC50: 77.2 µM
5637 [27]
  IC50: 71.6 µM
HepG2 [28]
  Imax: 71%
PC-3 [29]
  Imax: 70%
[30]
  Imax: 14%
KG-1 [31]
  Imax: 92%
MIA PaCa-2 [32]
  IC50: 76.8 µM
HL-60 [33]
  IC50: 145 µM
MCF7 [34]
  IC50: 45.9 µM
